Reference: ChEMBL document CHEMBL1123569 (J Med Chem, 1987)
pIC50: −log10 of the molar value. *1 amine or outer side, *2 acyl side, *3 side chain or, on linkers, in order; H or OH if unused. Where a SMILES comes first, the peptide text is derived from it. [ ]: non-standard residue; d: D form. The star is where a group is joined. ξ: configuration not given here. Met(O2) = CS(=O)(=O)CC[C@H](N)C(=O)O; Sta = CC(C)C[C@H](N)[C@@H](O)CC(=O)O; X1 = O=C(C(N[*:1])c1cccs1)[*:2]; ξGly(cPent) = NC(C(=O)O)C1CCCC1; Cha = N[C@@H](CC1CCCCC1)C(=O)O; Isovaleryl = CC(C)CC(=O)*; ξChg = NC(C(=O)O)C1CCCCC1; ξPhg = NC(C(=O)O)c1ccccc1; Nle = CCCC[C@H](N)C(=O)O; Boc = CC(C)(C)OC(=O)*; Bn = c1ccc(C*)cc1; X2 = c1cncc(C*)c1

What follows are molecules tested against T1, Renin (Homo sapiens, UniProt P00797) (assay: Inhibition of human plasma renin).
T1 sequence (P00797 whole entry): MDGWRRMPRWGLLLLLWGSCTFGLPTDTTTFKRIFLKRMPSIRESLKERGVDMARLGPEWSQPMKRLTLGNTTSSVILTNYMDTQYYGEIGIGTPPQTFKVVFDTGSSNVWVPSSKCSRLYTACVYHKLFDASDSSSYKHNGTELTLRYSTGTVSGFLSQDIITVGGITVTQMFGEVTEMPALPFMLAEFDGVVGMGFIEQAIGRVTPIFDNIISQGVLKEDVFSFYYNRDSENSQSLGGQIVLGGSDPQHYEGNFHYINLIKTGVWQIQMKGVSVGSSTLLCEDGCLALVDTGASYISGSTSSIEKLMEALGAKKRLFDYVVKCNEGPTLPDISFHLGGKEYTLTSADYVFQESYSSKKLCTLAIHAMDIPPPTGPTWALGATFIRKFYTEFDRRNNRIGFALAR
Type: cell-free
In short: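 Enriched human plasma renin preparation, substrate its own endogenous angiotensinogen (about 2×10^-6 M). Inhibitor added over a range of increasing concentrations. Angiotensin I released was quantified by RIA. With substrate held constant across the series, IC50 is treated as linearly proportional to Ki.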
For `COC(=O)C[C@H](O)[C@H](CC(C)C)NC(=O)[C@H](C)NC(=O)C[C@H](O)[C@H](CC(C)C)NC(=O)C(NC(=O)[C@H](Cc1ccccc1)NC(=O)OC(C)(C)C)C1CCCC1` (some centres undefined) (Boc-F[ξGly(cPent)][Sta]A[Sta]-OMe), the pIC50 was 7.43.
`COC(=O)C[C@H](O)[C@H](CC(C)C)NC(=O)[C@H](C)NC(=O)C[C@H](O)[C@H](CC(C)C)NC(=O)C(NC(=O)[C@H](Cc1ccccc1)NC(=O)OC(C)(C)C)c1ccccc1` (some centres undefined) (Boc-F[ξPhg][Sta]A[Sta]-OMe) was tested, and the pIC50 was 7.03.
With `COC(=O)C[C@H](O)[C@H](CC(C)C)NC(=O)[C@H](C)NC(=O)C[C@H](O)[C@H](CC(C)C)NC(=O)C(NC(=O)[C@H](Cc1ccccc1)NC(=O)OC(C)(C)C)C1CCCCC1` (some centres undefined) (Boc-F[ξChg][Sta]A[Sta]-OMe) the pIC50 was 6.82.
For `COC(=O)C[C@H](O)[C@H](CC(C)C)NC(=O)[C@H](C)NC(=O)C[C@H](O)[C@H](CC(C)C)NC(=O)[C@H](CO)NC(=O)[C@H](Cc1ccccc1)NC(=O)OC(C)(C)C` (Boc-FS[Sta]A[Sta]-OMe), the pIC50 was 6.36.
`COC(=O)C[C@H](O)[C@H](CC(C)C)NC(=O)[C@H](C)NC(=O)C[C@H](O)[C@H](CC(C)C)NC(=O)[C@H](COCc1cccnc1)NC(=O)[C@H](Cc1ccccc1)NC(=O)OC(C)(C)C` (Boc-FS(X2)[Sta]A[Sta]-OMe) showed a pIC50 of 6.50.
Work on `COC(=O)C[C@H](O)[C@H](CC(C)C)NC(=O)[C@H](C)NC(=O)C[C@H](O)[C@H](CC(C)C)NC(=O)[C@H](Cc1c[nH]c2ccccc12)NC(=O)[C@H](Cc1ccccc1)NC(=O)OC(C)(C)C` (Boc-FW[Sta]A[Sta]-OMe) yielded a pIC50 of 6.92.
Work on `COC(=O)C[C@H](O)[C@H](CC(C)C)NC(=O)[C@H](C)NC(=O)C[C@H](O)[C@H](CC(C)C)NC(=O)[C@H](CCSC)NC(=O)[C@H](Cc1ccccc1)NC(=O)OC(C)(C)C` (Boc-FM[Sta]A[Sta]-OMe) yielded a pIC50 of 6.50.
In the case of `CCOC[C@H](NC(=O)[C@H](Cc1ccccc1)NC(=O)OC(C)(C)C)C(=O)N[C@@H](CC(C)C)[C@@H](O)CC(=O)N[C@@H](C)C(=O)N[C@@H](CC(C)C)[C@@H](O)CC(=O)OC` (Boc-FS(Et)[Sta]A[Sta]-OMe), the pIC50 was 6.95.
Molecule `COC(=O)C[C@H](O)[C@H](CC(C)C)NC(=O)[C@H](C)NC(=O)C[C@H](O)[C@H](CC(C)C)NC(=O)[C@H](Cc1ccccc1)NC(=O)[C@H](Cc1ccccc1)NC(C)=O` (Ac-FF[Sta]A[Sta]-OMe) has a pIC50 of 5.85.
Work on `COC(=O)C[C@H](O)[C@H](CC(C)C)NC(=O)[C@H](C)NC(=O)C[C@H](O)[C@H](CC(C)C)NC(=O)[C@H](CCS(C)(=O)=O)NC(=O)[C@H](Cc1ccccc1)NC(=O)OC(C)(C)C` (Boc-F[Met(O2)][Sta]A[Sta]-OMe) yielded a pIC50 of 5.00.
`CCCC[C@H](NC(=O)[C@H](Cc1ccccc1)NC(=O)OC(C)(C)C)C(=O)N[C@@H](CC(C)C)[C@@H](O)CC(=O)N[C@@H](C)C(=O)N[C@@H](CC(C)C)[C@@H](O)CC(=O)O` (Boc-F[Nle][Sta]A[Sta]-OH) gave a pIC50 of 7.52.
`COC(=O)C[C@H](O)[C@H](CC(C)C)NC(=O)[C@H](C)NC(=O)C[C@H](O)[C@H](CC(C)C)NC(=O)[C@H](COCc1ccccc1)NC(=O)[C@H](Cc1ccccc1)NC(=O)OC(C)(C)C` (Boc-FS(Bn)[Sta]A[Sta]-OMe) gave a pIC50 of 6.76.
`COC(=O)C[C@H](O)[C@H](CC(C)C)NC(=O)[C@H](C)NC(=O)C[C@H](O)[C@H](CC(C)C)NC(=O)C(NC(=O)[C@H](Cc1ccccc1)NC(=O)OC(C)(C)C)c1cccs1` (some centres undefined) (Boc-F[X1][Sta]A[Sta]-OMe) gave a pIC50 of 6.60.
For `COC(=O)C[C@H](O)[C@H](CC(C)C)NC(=O)[C@H](C)NC(=O)C[C@H](O)[C@H](CC(C)C)NC(=O)[C@H](CCC(N)=O)NC(=O)[C@H](Cc1ccccc1)NC(=O)OC(C)(C)C` (Boc-FQ[Sta]A[Sta]-OMe), the pIC50 was 6.50.
`COC(=O)C[C@H](O)[C@H](CC(C)C)NC(=O)[C@H](C)NC(=O)C[C@H](O)[C@H](CC(C)C)NC(=O)[C@H](CC(N)=O)NC(=O)[C@H](Cc1ccccc1)NC(=O)OC(C)(C)C` (Boc-FN[Sta]A[Sta]-OMe) was tested, and the pIC50 was 5.92.
Work on `COC(=O)C[C@H](O)[C@H](CC(C)C)NC(=O)[C@H](C)NC(=O)C[C@H](O)[C@H](CC(C)C)NC(=O)[C@H](CC1CCCCC1)NC(=O)[C@H](Cc1ccccc1)NC(=O)OC(C)(C)C` (Boc-F[Cha][Sta]A[Sta]-OMe) yielded a pIC50 of 6.31.
With `CCCC[C@H](NC(=O)[C@H](Cc1ccccc1)NC(=O)OC(C)(C)C)C(=O)N[C@@H](CC(C)C)[C@@H](O)CC(=O)N[C@@H](C)C(=O)N[C@@H](CC(C)C)[C@@H](O)CC(=O)OC` (Boc-F[Nle][Sta]A[Sta]-OMe) the pIC50 was 6.92.
Molecule `COC(=O)C[C@H](O)[C@H](CC(C)C)NC(=O)[C@H](C)NC(=O)C[C@H](O)[C@H](CC(C)C)NC(=O)[C@H](Cc1ccccc1)NC(=O)[C@H](Cc1ccccc1)NC(=O)CC(C)C` (Isovaleryl-FF[Sta]A[Sta]-OMe) has a pIC50 of 6.50.
In the case of `COC(=O)C[C@H](O)[C@H](CC(C)C)NC(=O)[C@H](C)NC(=O)C[C@H](O)[C@H](CC(C)C)NC(=O)[C@H](Cc1ccc(OCc2ccccc2)cc1)NC(=O)[C@H](Cc1ccccc1)NC(=O)OC(C)(C)C` (Boc-FY(Bn)[Sta]A[Sta]-OMe), the pIC50 was 5.85.
